Series [1] has as its system Leishmania donovani. The series is described as follows: Competitive inhibition of Leishmania donovani recombinant nucleoside hydrolase expressed in Escherichia coli DH5alpha coexpressing MBP using inosine as substrate by Lineweaver-Burk plot analysis.
In series [2] the test system is Leishmania donovani. The series is described as follows: Ratio of inosine Km to compound Ki for Leishmania donovani recombinant nucleoside hydrolase.
In series [3] the target is Xanthine dehydrogenase/oxidase (Homo sapiens, UniProt P47989). The series is described as follows: Inhibition of xanthine oxidase using hypoxanthine as substrate by UV-Vis spectrophotometry. Put shortly:
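Control with xanthine oxidase and hypoxanthine: uric acid formation followed spectrophotometrically, with and without test compound.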

Series [4] can be described thus: Inhibition of Leishmania donovani recombinant nucleoside hydrolase expressed in Escherichia coli DH5alpha coexpressing MBP using inosine as substrate by xanthine oxidase-coupled assay. Put shortly:
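MBP-fused enzyme (13 nM) with 0.3 mM inosine and xanthine oxidase (60 milliunits/mL) in 20 mM phosphate pH 8.0. Uric acid formation read at 293 nm, with at least six inhibitor concentrations. IC50 from nonlinear dose-response fit of % inhibition. Ki from five or six inhibitor concentrations at a substrate level near KM, converted with the Cheng–Prusoff equation.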

Series [5] concerns Leishmania donovani. In words: Activity of Leishmania donovani recombinant nucleoside hydrolase expressed in Escherichia coli DH5alpha coexpressing MBP. Summed up:
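LdNH fused to MBP, expressed from pMAL-c2-NH36 in E. coli DH5α (IPTG 0.3 mM, 2 h) and amylose-purified. Inosine hydrolysis coupled to excess xanthine oxidase (60 milliunits/mL) converting hypoxanthine to uric acid, read at 293 nm. 13 nM enzyme, inosine 0.3–3.0 KM, 20 mM phosphate pH 8.0, room temperature, triplicate. KM and Vmax from nonlinear Michaelis–Menten fit of initial velocities.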

3 compounds from ChEMBL document CHEMBL2086294, “Kinetics and docking studies of two potential new inhibitors of the nucleoside hydrolase from Leishmania donovani” (Eur J Med Chem, 2012) can be followed below.

Activity calls are given as the source filed them. No cut-off for these calls is given here.

Xanthine dehydrogenase/oxidase, sequence (P47989 whole entry): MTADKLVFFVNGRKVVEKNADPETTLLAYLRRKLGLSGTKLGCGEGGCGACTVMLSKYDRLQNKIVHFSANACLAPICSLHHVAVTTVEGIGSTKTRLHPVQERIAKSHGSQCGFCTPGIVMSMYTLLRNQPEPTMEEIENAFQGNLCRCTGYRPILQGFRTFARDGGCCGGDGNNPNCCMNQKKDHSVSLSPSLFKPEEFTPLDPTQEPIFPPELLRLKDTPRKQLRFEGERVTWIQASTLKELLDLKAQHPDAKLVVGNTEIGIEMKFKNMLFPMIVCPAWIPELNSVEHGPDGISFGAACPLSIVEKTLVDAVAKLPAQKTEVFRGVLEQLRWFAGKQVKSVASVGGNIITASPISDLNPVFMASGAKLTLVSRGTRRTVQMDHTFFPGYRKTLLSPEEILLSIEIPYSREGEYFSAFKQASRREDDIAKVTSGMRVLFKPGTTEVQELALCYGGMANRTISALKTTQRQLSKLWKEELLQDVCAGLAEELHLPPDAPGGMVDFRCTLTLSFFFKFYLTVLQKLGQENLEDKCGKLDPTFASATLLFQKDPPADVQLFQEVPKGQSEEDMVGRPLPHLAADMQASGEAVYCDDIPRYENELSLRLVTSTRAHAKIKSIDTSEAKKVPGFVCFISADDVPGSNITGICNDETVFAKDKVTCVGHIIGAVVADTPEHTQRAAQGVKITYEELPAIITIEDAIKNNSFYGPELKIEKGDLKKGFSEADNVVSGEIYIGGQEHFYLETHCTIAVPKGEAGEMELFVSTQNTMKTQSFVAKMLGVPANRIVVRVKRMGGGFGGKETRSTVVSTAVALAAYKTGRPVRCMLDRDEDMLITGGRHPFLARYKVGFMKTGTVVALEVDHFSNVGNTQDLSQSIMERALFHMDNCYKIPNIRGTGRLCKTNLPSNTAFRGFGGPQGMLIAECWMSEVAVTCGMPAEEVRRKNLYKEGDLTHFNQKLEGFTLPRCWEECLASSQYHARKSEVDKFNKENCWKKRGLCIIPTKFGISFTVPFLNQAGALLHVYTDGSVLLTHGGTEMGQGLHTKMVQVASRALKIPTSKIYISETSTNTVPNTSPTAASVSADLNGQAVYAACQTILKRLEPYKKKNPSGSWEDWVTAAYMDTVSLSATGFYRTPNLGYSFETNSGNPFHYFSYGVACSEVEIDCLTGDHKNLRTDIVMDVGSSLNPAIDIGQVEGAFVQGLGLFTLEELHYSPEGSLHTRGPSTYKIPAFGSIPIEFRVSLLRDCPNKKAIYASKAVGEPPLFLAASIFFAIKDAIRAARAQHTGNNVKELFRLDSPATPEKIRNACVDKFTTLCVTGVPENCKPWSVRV

Broadly, the IC50 is the concentration that inhibits the measured activity by half. For orientation: Ki means the dissociation constant of the complex between target and ligand, obtained from inhibition or displacement. As for `O=C(O)c1cn([C@@H]2O[C@H](CO)[C@@H](O)[C@H]2O)c2ccc(F)cc2c1=O`, the inhibition result in the series with Leishmania donovani [1] is “Active”. Also, in the series on Leishmania donovani [2], the Ratio is 26. Also, the “inhibition (INH)” value in series [3] is reported as “Not Active”. Further, in series [4], the IC50 stood at 28.9 µM and the Ki stood at 17 µM.

With `O=C(O)c1cn([C@@H]2O[C@H](CO)[C@@H](O)[C@H]2O)c2ccc(Cl)cc2c1=O`, the inhibition result with Leishmania donovani [1] is “Active”. In addition, in the series on Leishmania donovani [2], the Ratio came out at 270. Also, the “inhibition (INH)” value in series [3] is “Not Active”. Moreover, in series [4], the IC50 was 2.66 µM and the Ki amounted to 1.6 µM.

As usually defined, the Km is the concentration of substrate that gives half-maximal velocity. `O=c1[nH]cnc2c1ncn2[C@@H]1O[C@H](CO)[C@@H](O)[C@H]1O`: the Km in the series on Leishmania donovani [5] is 434 µM.
